Data from the EternaBench riboswitch data.

System: MS2 coat protein
Test: apparent Kd, MS2 coat protein; higher = weaker binding; RNA-MaP array
Summary of the method: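 Designed RNAs were transcribed in place on an Illumina sequencing chip from sequenced DNA templates. At room temperature and with or without input ligand, they were incubated with fluorescently labeled MS2 coat protein from 1.5 nM to 3 μM, for 0.8–1.5 h at the lowest and 10–20 min at the highest concentrations. Apparent Kd is the median of the binding-curve fits made per cluster, with designs measured on fewer than 10 clusters excluded.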

[1] = designed as: ON switch for tryptophan, no ligand
[2] = ligand present: tryptophan, designed as: ON switch for tryptophan
[3] = designed as: OFF switch for flavin mononucleotide, no ligand
[4] = ligand present: flavin mononucleotide, designed as: OFF switch for flavin mononucleotide
[5] = designed as: OFF switch for theophylline, no ligand
[6] = ligand present: theophylline, designed as: OFF switch for theophylline
[7] = designed as: ON switch for flavin mononucleotide, no ligand
[8] = ligand present: flavin mononucleotide, designed as: ON switch for flavin mononucleotide

| Sequence | apparent Kd [3] | apparent Kd [4] | further results |
| --- | --- | --- | --- |
| GAUAACAUGAGGAUCACCCAUGUGGCGUCGCGAGGACCGGUACGGCCGCCACUCGGCAGUUCAACUCGAAUAUAGUGAUCGAAGU |  |  | apparent Kd [1]: 138 nM; apparent Kd [2]: 87.5 nM |
| GAUAAGGAAGGAUAUACAAAGGAACAAAUACACAUUCUAAAACAUGAGGAUCACCCAUGUAGAAGGACCAACAA | 6.97 nM | 6.83 nM |  |
| GAUCGCAUCGUGAGGAUAUGAAAUGCCACUCAAAUACAGAAGGCACAUGAGGAUCACCCAUGUCUAGACAAGAG | 25.9 nM | 64.9 nM |  |
| GAUGGAAUAAGAGAUACCAGACACAAUUUAGCAUGUAUAUACAUGAGGAUCACCCAUGUAGUCCCUUGGCAGCUCUGGUUAGUGU |  |  | apparent Kd [5]: 26.5 nM; apparent Kd [6]: 26.7 nM |
| GCAAAGUAAGAAGGAUAUGCGUCCGGUGAACAACAACGCGAUCGAACAUGAGGAUCACCCAUGUCGCAGAAGGUCUGAGAAUUC | 27.4 nM | 40.3 nM |  |
| GCACGACAUGAGGAUCACCCAUGUGAGGAUAUACUACAUCAGGAACACGCUAUGCACGGUAGAAGGCACGGGAG | 16.4 nM | 15.6 nM |  |
| GCAGUAAGAGAGGAUAUGAUGGACGCAAGGGCGUCAGAAGGCUCUACAUGAGGAUCACCCAUGUGAAGUUCAUA | 6.12 nM | 6.52 nM |  |
| GCAUACAGCAAGAAGGUGGCAUCGACUAUGGCCCAAGGAUAUUGCGGUACUACAUGAGGAUCACCCAUGUGUUCAUGAUUAUAG |  |  | apparent Kd [7]: 35.5 nM; apparent Kd [8]: 30.2 nM |
| GCAUUACAUGAGGAUCACCCAUGUCUAGAUACCAGAUUUGUUUGAAUCCCUUGGCAGCUAGUGGACCACCGUACACGACAUACUA |  |  | apparent Kd (designed as: ON switch for theophylline, no ligand): 45.1 nM; apparent Kd (ligand present: theophylline, designed as: ON switch for theophylline): 24.9 nM |
| GCCAGUGUCUAGGAUAUCACGCCGCGUUGCAGGUGAGAAGGAGACACAUGAGGAUCACCCAUGUGUCCGAUAGG | 7.12 nM | 9.49 nM |  |
| GCCCAUUAAGACAUGAGGAUCACCCAUGUCACCGGGUAUGCCAGAAGGCUCUUAUAGAAGUAACGAGAGGAUAUGGGUGCUACU |  |  | apparent Kd [7]: 23.3 nM; apparent Kd [8]: 13.8 nM |
| GCGGGUUACCCAGAAUGAGAAACAUGAGGAUCACCCAUGUAGAAGGAUAUAGAGUCUUGGUCUGCCUAGAAGGUCUAUAAUUGA | 20.5 nM | 19.9 nM |  |
| GCUCGUUGCAUGGAUACCAGUUGAUAGGCCGCCUCCGGAUACAUGAGGAUCACCCAUGUCAACCCUUGGCAGCCACCCAAUAGGG |  |  | apparent Kd [5]: 9.36 nM; apparent Kd [6]: 18.1 nM |
| GGAAGUGUCUAGGAUAUCCUUCGAUCUAUGGCAGGAGAAGGAGAUACAUGAGGAUCACCCAUGUAGGUACGGGC | 7.1 nM | 6.75 nM |  |
| GGAAUGUAAGGAUAUACCCGUAAGGUAGGGAUCGCAUCGGCGUAGAAGGUACAUGAGGAUCACCCAUGUUCAGC | 7.78 nM | 7.97 nM |  |
| GGAUCGCGAGGAUAUACAUGAGGAUCACCCAUGUUUACUCACACAUUUUUAUUCUUCCGUAGAAGGCGCGCAAG | 5.52 nM | 5.4 nM |  |
| GGGUGACAUGAGGAUCACCCAUGUCAGGAUAUGGACUCGAAAUUAGGUAUGAAUCACGCCAGAAGGGACCGGGC | 55 nM | 44 nM |  |
| GGUCCGACAACAGGAUAUGUCAUACGCUAAUGAACAGAAGGGUUACAUGAGGAUCACCCAUGUGCUUACACAUGCUCCGGAGCA |  |  | apparent Kd [7]: 10.8 nM; apparent Kd [8]: 17.1 nM |
| GGUGACCCUGUUCCACAUGAGGAUCACCCAUGUUACCACUAUUAGGAUAUGCUUACAUGUACACUGCAGAAGGAAUAGGUAAGA | 103 nM | 442 nM |  |
| GUACGGUGAGGAUAUCGUUAAGAUGUGGACAGGCCUACAUACGAGAAGGCACAUGAGGAUCACCCAUGUUCAUA | 21.5 nM | 18.8 nM |  |
| GUGCUGAAUACGUAGGAUAUAGUGUGUGCGACAUGAGGAUCACCCAUGUAAAUUGCCCAUCAGAGCUAGAAGGACGAAUCUUCGUG |  |  | apparent Kd [7]: 15.5 nM; apparent Kd [8]: 8.78 nM |
| UAAAUUCGAGGAUAUACGAGCCUCUUGAGCUGCCACGAAGCACAUGAGGAUCACCCAUGUAGAAGGCGACGGAU | 12.2 nM | 19.9 nM |  |
| UAACAUGAGGAUCACCCAUGUACGAAGAGGGAAAGAAAAGUCAAGGAUAUGCGGAUUUAACUAGCGCAGAAGGUGAUCUAAGUU |  |  | apparent Kd [7]: 230 nM; apparent Kd [8]: 114 nM |
| UAAGCACAUGAGGAUCACCCAUGUGAGGAUAUGAGUGUCGGUCGAGAAGAGCGUCCAAUCAGAAGGCACAGGAU | 12.9 nM | 11.6 nM |  |
| UAAGCGUUAGGAUAUACAAAACGAAGAAAGUGAUUCAGAAUACAUGAGGAUCACCCAUGUAGAAGGAACGGGUA | 17.7 nM | 24.2 nM |  |
| UAAUAUGGAGGAUAUAAAGUCGAAGACAUGAGGAUCACCCAUGUCCUUGGUUGAAAGAGGUUAGAAGGCCAUAGUA | 9.47 nM | 9.66 nM |  |

| Sequence | apparent Kd [3] | apparent Kd [4] | further results |
| --- | --- | --- | --- |
| UACUUCACGAUACAGGAUAUACGUAAGUUCACAUGAGGAUCACCCAUGUUAGCACACCAACUCAUGUAGAAGGGUAUCCCUAUAUA |  |  | apparent Kd [7]: 30.4 nM; apparent Kd [8]: 13.1 nM |
| UAGAAGAACAUGCGGGCUCCGGACGGUGAUACCAGAUCGAAAAGGAUCCCUUGGCAGCACUGCACAUGAGGAUCACCCAUGUGCA |  |  | apparent Kd [5]: 9.2 nM; apparent Kd [6]: 15.8 nM |
| UAGGUACAUGAGGAUCACCCAUGUCCUAUUACUACAGGAUAUAGCGUGCCUAGAUGGGUGCUAGAAGGGUAGAUCU |  |  | apparent Kd [7]: 20.7 nM; apparent Kd [8]: 9.13 nM |
| UAUAGGACUUAAGGAUAUGGCACCGGUGUCCCGCCAGAAGGUAAGGACCACACAUGAGGAUCACCCAUGUUCUCGAGAAUGGGA |  |  | apparent Kd [7]: 145 nM; apparent Kd [8]: 112 nM |
| UCAAGCGAAGGAUAUACAUGAGGAUCACCCAUGUUGGCUAGAAUGAAAGACGGAUUAUGUAGAAGGUCGUGUGC | 20.3 nM | 17.6 nM |  |
| UCAGCUAGACAGGAUAUAGAGAAUCAAGAACAGCUAGAAGGGUCAACAUGAGGAUCACCCAUGUGGUGGUACUG | 477 nM | 445 nM |  |
| UCAUACAUGAGGAUCACCCAUGUUCGUGGGCGAGGACCGGUACGGCCGCCACUCGUACUAACGGUUUCUUAAACUUCCUUUCGAG |  |  | apparent Kd [1]: 25.6 nM; apparent Kd [2]: 17.2 nM |
| UCAUUUUUCACGGCCGCCACUUCAAGGUCCUGAGGCUGGGCAACACAUGAGGAUCACCCAUGUCGAAGGACCGGGUGAAGCUACC |  |  | apparent Kd [1]: 114 nM; apparent Kd [2]: 183 nM |
| UCCCGACAUGAGGAUCACCCAUGUCCAUUGUCGGUCGAGAGUAAGGAUAUAGAUAAUCAGGAGAACUAGAAGGUACUGUUAGCG | 530 nM | 164 nM |  |
| UCCCUGCAAGGAUAUACAUGAGGAUCACCCAUGUUUACACACGAAAAUUUGGAGAUAGGUAGAAGGUGCAUUUU | 12.6 nM | 11.8 nM |  |
| UCGCGCUAAGGAUAUACUAUAAGCCACAUGAGGAUCACCCAUGUUAUAUACAUGUCCUCGGUAGAAGGUAGCCGGA | 48.6 nM | 50.2 nM |  |
| UCGUCGCUUCAGAAGGACAGACAAUCGUGCACUGUAGGAUAUGAGACGCGACAUGAGGAUCACCCAUGUGAACGGUUCGUAUAA | 25.1 nM | 53 nM |  |
| UCUGCGUCAGUCAGGAUAUGUUGCCAAAUUAUGGCACAGAAGGGACAUGAGGAUCACCCAUGUAGCGUCUCCGU | 10.2 nM | 10.4 nM |  |
| UGAACGUCAAGGCAGGAUAUUCUCAAGACAACAUGAGGAUCACCCAUGUUACAACGAUAAAUGAUGAAGAAGGGCCAGGGAUCAUA |  |  | apparent Kd [7]: 11.8 nM; apparent Kd [8]: 6.33 nM |
| UGAAUGCACCAGAAGGCUGGAAGAGUAUUUAACAGAGGAUAUGGAACAUAAAGAUCACAUGAGGAUCACCCAUGUACACAUAAC |  |  | apparent Kd [7]: 34.5 nM; apparent Kd [8]: 11.1 nM |
| UGCCCUACAUGAGGAUCACCCAUGUACAUAACAUGAGUGCGCAGAAGGUAUGCGUUGAAGAGCCAUAAGGAUAUGCAAACCGUC |  |  | apparent Kd [7]: 114 nM; apparent Kd [8]: 71.1 nM |
| UGGAACAGUGUAAGGAUAUGGUACAAAAUAAACUCCCAGAAGGUACAUGAGGAUCACCCAUGUUAAUAAGACAA | 13.7 nM | 13.6 nM |  |
| UGGUAUGAAGGAUAUGACUAAGUUCACAUGAGGAUCACCCAUGUAACGUCCUCGACAUGUUCAGAAGGUCAGGCGA | 11.7 nM | 11.4 nM |  |
| UGUAUAGCCACUCAGGAUAUAGUUCAUCACACAUGAGGAUCACCCAUGUUACCAAUAUCAUCUGACUAGAAGGGAGAGACUUGCGU |  |  | apparent Kd [7]: 13.4 nM; apparent Kd [8]: 9.17 nM |
| UGUUGCAGCCACAUGAGGAUCACCCAUGUGCUCAGGAUCGUUGAGGAUAUCGAGGUAGGGUCAGCCGAGAAGGCAAGGGUCGCG |  |  | apparent Kd [7]: 10.5 nM; apparent Kd [8]: 8.64 nM |
| UGUUUACAUGAGGAUCACCCAUGUGUUAUCGUAUUAGGAUAUGCAUGACGAUGAUUUUCGGCAGAAGGAAUGCGCA |  |  | apparent Kd [7]: 439 nM; apparent Kd [8]: 101 nM |
| UUGAGACAACACCCAACAUGAGGAUCACCCAUGUCACCGAGAGAGGAUAUGCACGAGUAGGUCCAGCAGAAGGCUCUAUGUCAA |  |  | apparent Kd [7]: 115 nM; apparent Kd [8]: 15.9 nM |
| UUGCAAGUAGGAUAUAGUAGCGAAUACAUGAGGAUCACCCAUGUAGCCAGUGUAUUGCUUCUAGAAGGACUUCUCC | 29.3 nM | 34.9 nM |  |
| UUGUGGUAGGCGCAUACUCAUUUAUACAAGCGAGGACCGGUACGGCCGCCACUCGGAAUAAAACAUGAGGAUCACCCAUGUACCG |  |  | apparent Kd (designed as: OFF switch for tryptophan, no ligand): 13.7 nM; apparent Kd (ligand present: tryptophan, designed as: OFF switch for tryptophan): 19.1 nM |
| UUUACAUGAGGAUCACCCAUGUUCCCUUGUGACACGUUUUUCAGAAGGACAGGCAUAAUUUGGAUGUAGGAUAUGAAUUAGUGC | 24.9 nM | 21.9 nM |  |
| UUUUACAUGAGGAUCACCCAUGUGCGGCGCCGAGGACCGGUACGGCCGCCACUCGCAUGGGCAUGCCGCGAUAUCAUUCCUGAAC |  |  | apparent Kd [1]: 96.2 nM; apparent Kd [2]: 103 nM |
